# “Also recorded” adds a separate entry of the source.
# Assays:
# [1] = system: YU2, HXBc2 and HX(YU2 V3) gp120 glycoproteins; test: Direct binding of 3H-labeled BMS-806 to gp120 variants; parameters: species or system HIV-1; settings: all three gp120 glycoproteins
# [2] = target: gp120 core bound to the 17b antibody; test: Thermodynamic cycle by isothermal titration calorimetry, gp120 core bound to 17b; type: binding, HIV-1
# gp120 core-17b complex = test: BIAcore analysis; type: binding, HIV-1; settings: data not shown
# [3] = system: viruses with the w.t. YU2 envelope glycoproteins; test: Inhibition of infection of Cf2Th-CD4/CCR5 cells, w.t. YU2 virus; type: cell-based, HIV-1; settings: for IC50: read-out: 50% inhibitory concentration (IC50), Cf2Th-CD4/CCR5 cells, w.t. YU2 envelope glycoproteins
# Summary of the method: (§1)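 Cf2Th-CD4/CCR5 cells were seeded at 6×10^3/well 24 h ahead. Luciferase viruses bearing YU2 Env (w.t. or S375A) or control A-MLV Env were premixed with test compound (1 to 100 μM) for 30 min at 37°C, then added to the cells for 48 h at 37°C. Luciferase was read after freeze-thaw lysis. Infection was expressed relative to no compound. IC50 is the mean ± SD of five independent experiments, each run in triplicate.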
# [4] = system: Viruses with the S375A envelope glycoproteins; test: Inhibition of infection of Cf2Th-CD4/CCR5 cells, S375A virus; type: cell-based, HIV-1
# Summary of the method: as §1
# [5] = system: recombinant HIV-1 with the wild-type HIV-1YU2 envelope glycoproteins; test: Enhancement of infection of CD4-negative Cf2Th-CCR5 cells, w.t. YU2 virus; type: cell-based
# [6] = system: viruses containing a chimeric HIV-1 envelope glycoprotein (HX(YU2 V3)); test: Enhancement of infection of Cf2Th-CCR5 cells, HX; type: cell-based
# [7] = system: viruses with the S375W mutant envelope glycoproteins; test: Enhancement of infection of Cf2Th-CCR5 cells, S375W virus; type: cell-based, HIV-1
# [8] = system: viruses with the S375A change; test: Enhancement of infection of Cf2Th-CCR5 cells, S375A virus; type: cell-based, HIV-1; settings: S375A envelope glycoproteins, compared with w.t.
# D368A mutant viruses = test: Enhancement of infection of Cf2Th-CCR5 cells, D368A virus; type: cell-based, HIV-1; settings: CD4−CCR5+ target cells; D368A envelope glycoproteins
# [9] = system: viruses with Glu 429 replaced with a lysine residue; test: Enhancement of infection of Cf2Th-CCR5 cells, Glu 429 to lysine virus; type: cell-based, HIV-1; settings: Glu 429 replaced with lysine
# [10] = system: viruses with an alanine residue substituted for Glu 429; test: Enhancement of infection of Cf2Th-CCR5 cells, Glu 429 to alanine virus; type: cell-based, HIV-1; settings: Glu 429 replaced with alanine
# [11] = system: viruses with the KB9 envelope glycoproteins; test: Entry into CD4-negative Cf2Th-CXCR4 cells, KB9 virus; type: cell-based, HIV-1; settings: data not shown
# [12] = system: envelope glycoproteins of the laboratory-adapted CXCR4-using (X4) HIV-1 isolate, HXBc2; test: Entry into CD4-negative Cf2Th-CXCR4 cells, HXBc2 virus; type: cell-based; settings: data not shown
# HXBc2 gp120 = HXBc2 gp120 (Human immunodeficiency virus type 1 group M subtype B, UniProt P04578); test: Direct binding of 3H-labeled NBD-556, HXBc2 gp120; parameters: species or system HIV-1
Structure (SMILES),direct binding of 3H-labeled BMS-806 (in words) [1],"Kd ([2]; gp120 core bound to the 17b antibody, isothermal titration calorimetry)",increase in affinity for the gp120 core bound to the 17b antibody ([2]; versus gp120 core alone),Kd (gp120 core-17b complex),IC50 [3],IC50 [4],enhancement of HIV-1 entry/infection of CCR5+ cells (in words) [5],enhancement of infection (in words) [6],enhancement of infection (in words) [7],enhancement of infection (in words) [8],enhancement of infectivity (in words) (D368A mutant viruses),activation of infection (in words) [9],virus-enhancing activity (in words) [10],enhancement of entry (in words) [11],enhancement of entry (in words) [12],direct binding of 3H-labeled NBD-556 (in words) (HXBc2 gp120),inhibition of HIV-1YU2 infection of cells expressing CD4 and CCR5 (in words) ([3]; specificity versus A-MLV envelope glycoproteins)
COc1ccnc2[nH]cc(C(=O)C(=O)N3CCN(C(=O)c4ccccc4)C[C@H]3C)c12 [BMS-806],similarly,–,–,–,–,–,–,–,–,–,–,–,–,–,–,–,–
CC1(C)CC(NC(=O)C(=O)Nc2ccc(Cl)cc2)CC(C)(C)N1 [NBD-556],–,1.5 µM,approximately 25 fold,6.6 µM,100 µM,10 to 20 µM,significant enhancement,dramatically enhanced infection,not enhanced,greater enhancement,enhanced,eliminated the activation of infection,less disruptive,did not enhance,not functionally enhanced,only moderately,–
CC1(C)CC(NC(=O)C(=O)Nc2ccc(Br)cc2)CC(C)(C)N1 [NBD-557],–,–,–,–,–,–,comparably to NBD-556,–,did not activate the entry,–,not enhanced,eliminated the activation of infection,significantly diminished,–,–,–,–
CC1(C)CC(NC(=O)C(=O)Nc2ccc(Cl)c(F)c2)CC(C)(C)N1 [JRC-II-191],–,–,–,–,54 µM,10 to 20 µM,most potent stimulation of HIV-1 infection; also recorded: activated HIV-1 infection,–,did not activate the entry,–,enhanced,eliminated the activation of infection,significantly diminished,–,–,–,specifically inhibited

# — article PMC2597202 (Structure (London, England : 1993), 2008)
